# Screens as filed in PubChem BioAssay.
# TRPC6 inhibitor: mouse TRPC6 channel inhibition. B-score at 10 µM. Q61143. HEK293-TRPC6, membrane potential dye, ACh-evoked depolarization; stronger effect = lower value. hit rate 1.1% among 310,000. AID 2553;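 active means B-score under library mean minus 3 SD, initial fluorescence not abnormally high, positive integrated signal ratio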;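 further: B-score derived from integrated fluorescence ratio over the kinetic read; more negative B-score means stronger inhibition of depolarization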
# Target sequence (Q61143 whole entry, looked up): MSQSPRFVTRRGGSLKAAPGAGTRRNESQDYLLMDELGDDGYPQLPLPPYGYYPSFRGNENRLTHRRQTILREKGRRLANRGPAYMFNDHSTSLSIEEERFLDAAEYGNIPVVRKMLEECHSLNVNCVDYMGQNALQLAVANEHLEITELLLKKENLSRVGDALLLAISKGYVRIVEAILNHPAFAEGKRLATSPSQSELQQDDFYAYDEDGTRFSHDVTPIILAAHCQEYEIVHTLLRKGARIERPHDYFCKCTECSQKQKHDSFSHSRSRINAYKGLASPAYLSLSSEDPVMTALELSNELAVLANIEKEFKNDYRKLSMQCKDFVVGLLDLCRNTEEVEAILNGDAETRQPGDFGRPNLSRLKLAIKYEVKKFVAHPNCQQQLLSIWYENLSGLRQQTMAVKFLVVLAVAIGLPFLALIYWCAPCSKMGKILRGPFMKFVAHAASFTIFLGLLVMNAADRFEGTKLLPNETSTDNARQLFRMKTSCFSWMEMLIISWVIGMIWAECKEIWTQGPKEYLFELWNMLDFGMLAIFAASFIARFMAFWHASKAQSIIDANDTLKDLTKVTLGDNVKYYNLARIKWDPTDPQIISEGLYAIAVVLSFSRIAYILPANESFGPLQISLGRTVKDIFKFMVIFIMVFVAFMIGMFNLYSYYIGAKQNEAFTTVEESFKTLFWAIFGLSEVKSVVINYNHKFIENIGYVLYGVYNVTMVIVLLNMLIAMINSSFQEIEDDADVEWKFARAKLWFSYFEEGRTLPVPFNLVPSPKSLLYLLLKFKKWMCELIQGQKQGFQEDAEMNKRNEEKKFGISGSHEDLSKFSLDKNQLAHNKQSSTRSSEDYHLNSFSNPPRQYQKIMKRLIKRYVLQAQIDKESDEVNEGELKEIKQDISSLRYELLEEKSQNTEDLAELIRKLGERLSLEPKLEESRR
# TRPC4 agonist: opens the mouse TRPC4 cation channel | Q9QUQ5 | HEK293 TRPC4beta/mu-opioid, Fluo4 calcium fluorescence; stronger effect = higher value | B-score at 10 µM | hit rate 0.49% among 310,000 | AID 2237;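 active means B-score above 5 SD of library B-scores, and initial fluorescence ratio not above library mean plus 5 SD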;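 further: positive B-score marks a calcium rise read as TRPC4 activation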
#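 Assay system: HEK293 cells stably co-expressing mouse TRPC4beta and mu-opioid receptor / Timing: Fluo4 dye loading 45 min at room temperature, 110 s recording / Signal: Fluo4 calcium-sensitive dye fluorescence, kinetic, 1 Hz baseline / Read-out: integrated baseline-normalised fluorescence ratio, converted to per-well B score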
# TRPC6 activator: mouse TRPC6 channel activation | HEK293-TRPC6 membrane potential dye fluorescence; stronger effect = higher value | B-score at 10 µM | hit rate 0.13% among 310,000 | AID 2550;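 active means B-score of the integrated fluorescence ratio above library mean plus 3 SD, and starting fluorescence ratio within library mean plus 5 SD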;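 further: higher score means more depolarization so channel activation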
# FID counter: counter-screen for HCV NS3 helicase inhibitors: DNA intercalator displacement; DNA fluorescent intercalator displacement, fluorescence; inhibition, % at 7.9 µM; hit rate 0.17% among 290,000; in the data active means inhibition above about 37%;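 further: higher means more ethidium bromide displaced from hairpin DNA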
# TRPC4 block: TRPC4 (mouse) channel inhibition; B-score at 10 µM; hit rate 0.39% among 300,000; HEK293 TRPC4beta/mu-opioid, DAMGO-evoked Fluo4 calcium flux; stronger effect = lower value; Q9QUQ5;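 active means B-score over 3 SD under the library average, no early fluorescence shift, positive overall ratio signal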
#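 test system = HEK293 cells with stable TRPC4beta plus mu-opioid receptor expression | detection = Fluo4 Ca2+ flux fluorescence | read-out = integrated fluorescence ratio relative to baseline, converted to per-well B score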
# TRPC4 PAM: allosteric potentiators of mouse TRPC4 channel | Q9QUQ5 | HEK293 TRPC4beta/mu-opioid, DAMGO EC20, Fluo-4 Ca2+ flux; stronger effect = higher value | hit rate 0.42% among 310,000 | B-score at 10 µM;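 active means B-score of calcium response area above 5 SD of library B-scores, with initial fluorescence ratio within 5 SD of library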
# Hits are given with their value; . = inactive; / = no result shown. Only some compounds are listed: those with a hit (about 2.3% of all), similar ones and a draw of the others.
SMILES,TRPC6 inhibitor,TRPC4 agonist,TRPC6 activator,FID counter,TRPC4 block,TRPC4 PAM
COC(=O)[C@]1(C)N[C@H](c2ccc(-c3ccc(Cl)c(Cl)c3)c(OC)c2)[C@@H]2C(=O)N(C)C(=O)[C@@H]21,.,.,.,/,.,.
CC1CCN(CCCNC(=O)CN2C(=O)CSc3ccc(S(=O)(=O)N4CCC(C)CC4)cc32)CC1,.,.,.,45.3,.,.
CN(Cc1ccccc1)Cc1nc2c(c(=O)n(C)c(=O)n2C)n1CCCc1ccccc1,.,.,.,.,.,37
O=C(NC1CCN(Cc2ccccc2)CC1)c1cccc(S(=O)(=O)Nc2cc(C(F)(F)F)ccc2Cl)c1,.,.,.,.,.,21
CC(CNS(=O)(=O)c1ccc2c(c1)CC(=O)N2C)c1ccccc1 (configuration not stated),.,.,.,.,.,.
CCCCN1C2=NCCCN2c2cc(C)c(C)cc21,.,.,.,.,-7,.
O=C(Cc1ccccc1[N+](=O)[O-])Nc1ccc(S(=O)(=O)N2CCCC2)cc1,.,.,.,.,.,.
COc1ccc(-c2cc(CC3(C(=O)O)CCN(C(=O)OC(C)(C)C)CC3)on2)c(OC)c1,.,.,.,.,.,.
O=C(Cc1cn(Cc2cccc(Cl)c2)c2ccccc12)N1CCCC1,.,.,.,.,.,16
Cc1ccc(O)c(O)c1,.,.,.,/,.,.
CCc1noc(C)c1C(=O)N1CCN(S(=O)(=O)c2ccc(C(C)C)cc2)CC1,.,.,.,/,.,.
O=C(C1=C[C@H](c2ccc(C(F)(F)F)cc2)C[C@H](OCCCCO)O1)N1CCN(Cc2ccccc2)CC1,.,186,.,.,.,.
CCc1ccccc1OCCCCCNCCO,.,.,.,.,.,11
Cc1ccnc(NC(=O)Cn2cc([N+](=O)[O-])cn2)c1,.,.,.,.,-8,.
CCOc1ccc2[nH]c(C)c(CN3CCN(CC)CC3)c(=O)c2c1,.,.,.,.,.,.
COc1ccc(-n2cc(CN(C)C(C)c3ccncn3)c(-c3cccc(F)c3)n2)cc1 (configuration not stated),.,.,.,.,-8,.
Cn1c(=O)c2c(nc(CN3CCc4ccccc4C3)n2CCc2ccccc2)n(C)c1=O,/,/,/,.,/,/
CCCCNC(=O)CCC(=O)Nc1ccc2nc(N3CCN(C)CC3)cc(C)c2c1,.,.,.,.,.,.
COc1ccc(C(c2nnnn2C2CCCCC2)N2CCN(c3ccccc3)CC2)cc1 (configuration not stated),/,/,/,.,/,/
COc1ccc(C)cc1N(C(=O)c1snc(C(N)=O)c1N)C(C(=O)NC1CCCCC1)c1ccc(C)o1 (configuration not stated),.,.,.,.,-11,.
CC1(C)CC(=O)C(C=NCCN2CCN(C3CC(=O)N(c4ccc(F)cc4)C3=O)CC2)=C(O)C1 (configuration not stated),.,.,.,.,.,.
O=C(Nc1ccnn1C1CCN(C(=O)c2cc(Cl)ccc2F)CC1)C1CCOC1 (configuration not stated),.,.,.,.,.,.
CCCCc1ccc(-c2csc(/C(C#N)=C/c3ccco3)n2)cc1,.,.,.,.,.,.
C=CCOC(=O)C1=C[C@H](c2ccc(C(F)(F)F)cc2)[C@@H](CCCO)[C@H](OCC)O1,.,.,.,.,-5,.
COc1ccccc1C(=O)Nc1c(-c2ccccc2)nc2ccccn12,.,.,.,.,.,.
SMILES,TRPC6 inhibitor,TRPC4 agonist,TRPC6 activator,FID counter,TRPC4 block,TRPC4 PAM
CCN1CCN(Cc2c(C)[nH]c3ccc(OC)cc3c2=O)CC1,.,.,.,.,.,15
CC1(C(=O)OCc2cc(=O)n3cc(Br)ccc3n2)CC1(Cl)Cl (configuration not stated),.,.,.,.,.,15
Cc1ccc(C(=O)NCC(=O)N2CCCC(C(F)(F)F)C2)s1 (configuration not stated),.,.,.,/,.,.
COc1cc(C(=O)N/C(=C\c2cn(C)c3ccccc23)C(=O)NCCCn2ccnc2)cc(OC)c1OC,.,.,.,.,.,.
COc1ccc(CN2CCNC(=O)C2CC(=O)NC2CCC2)c(OC)c1 (configuration not stated),.,.,.,.,.,.
Clc1ccc(OCCN2CCCCC2)cc1Cl,.,.,.,.,.,26
O=C1NC(c2ccccc2)=C(c2nc3ccccc3s2)C(c2ccc(F)cc2)N1 (configuration not stated),.,.,.,.,.,11
Cc1ccc(C)c(N2CCN(CCCNC(=O)Cn3cc4c(n3)CCCCC4)CC2)c1,.,.,.,.,.,.
COc1ccc(Nc2nc(-c3sc(N)nc3C)cs2)cc1,.,.,.,.,.,.
Clc1ccc(NNc2ccnc3cc(Cl)ccc23)cc1,.,.,.,.,.,.
NNc1ccc(Cc2ccc(Cl)cc2Cl)nn1,.,.,.,.,.,15
COCCN1C(=O)N(c2cccc(C)c2)C(=O)C1CC(=O)Nc1ccc(OC)cc1 (configuration not stated),.,.,.,.,.,.
COc1ccc(OC)c(/C=N/n2c(-c3n[nH]c4c3CCC4)n[nH]c2=S)c1,.,.,.,.,.,.
CCC(C)c1ccc(C2C3=C(Nc4nc(N)[nH]c(=O)c42)c2ccccc2C3=O)cc1 (configuration not stated),.,.,.,96,.,.
O=C(Nc1nnc(-c2cccs2)o1)c1cccc(C(F)(F)F)c1,.,127,.,.,.,.
O=C(N/N=C/c1cccc(F)c1)NC1CCCCC1,.,.,.,.,.,12
CC1(C)CC(=O)C(C=NCCN2CCN(C3CC(=O)N(c4cccc(Br)c4)C3=O)CC2)=C(O)C1 (configuration not stated),.,.,.,.,.,29
NC(=O)c1nsc(C(=O)N(Cc2ccc(F)cc2)C(C(=O)NCC2CCCO2)c2ccc(F)cc2)c1N (configuration not stated),.,.,.,.,-7,.
CN(C)C(CNC(=S)Nc1ccccc1)c1cccnc1 (configuration not stated),.,75,.,.,.,.
Cc1[nH]c2ccc(Br)cc2c(=O)c1CN1CCCCC1,.,.,.,.,.,10
Cc1cc(C)n(-c2nc(NCCC(C)C)c3c4c(sc3n2)COC(C)(C)C4)n1,.,.,.,.,.,.
O=C(Cn1nc(C(=O)O)c2ccccc2c1=O)Nc1ccccc1C(F)(F)F,.,.,.,.,.,.
CCOC(=O)c1c(NC(=O)c2ccc(C)cc2)sc2c1CC(C)(C)NC2(C)C,.,.,.,.,.,.
CN(C)C(=O)c1ccc(Nc2nnc(-c3ccc(O)cc3)c3ccccc23)cc1,.,60,.,.,.,.
CN(C)CCOC(=O)C12CC3(C)CC(C)(CC(C)(C3)C1)C2,.,46,.,.,.,.
O=C(NCCN1CCN(c2ccccc2)CC1)Nc1cccc(Cl)c1,.,.,.,.,.,.
CCN(C(=O)CCS(=O)(=O)c1cc2c(cc1Cl)NC(=O)CO2)c1ccccc1,.,.,.,.,.,.
